Data published in paper PMC3215871 (Cancer Chemotherapy and Pharmacology, 2011).
Where “and” joins values, the source holds several entries; their conditions need not be identical. Equal entries are not always repeated. Where two headings read alike, the source gives them in different places. Each block holds one compound with its values, some of them ahead of it. Peptide text beside a SMILES is read from it. * marks the point of attachment. Cbz = O=C(OCc1ccccc1)*

Legend:
RPMI-8226 cells = assay: Bortezomib–EGCG combination matrix, ATP luminescence cell viability; assay type: cell-based, human
[1] = Pharmacokinetics of EGCG in mice; assay type: in vivo; settings: for Cmax: read-out: mean Cmax
Procedure, shortened: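 Naïve female nude or male CB-17 SCID mice aged 5–8 weeks given EGCG in 0.9% saline: PO 50, IV 50 and 100, or SC 50 mg/kg. Cardiac blood taken under CO2 from 5 min to 48 h; EDTA plasma stabilised 1:1 with ascorbic acid/EDTA, stored at −80°C, assayed by LC/MS/MS. Concentrations at bortezomib dosing times projected from these profiles.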

[2] = system: CWR22 human prostate xenograft tumors; assay: In vivo antitumor activity; design: species or system mice
Procedure, shortened: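 Male CB-17 SCID mice aged 5–8 weeks implanted SC in the flank (trocar) with CWR22 fragments; randomised at 150–250 mm3 (n = 9/group). EGCG 50 mg/kg IV or SC BIW for 7 doses; ascorbic acid 40 or 500 mg/kg PO QD for 22 days; vehicle 0.9% saline. Calipers BIW; volume = 0.5 × length × width². TGI from mean volumes versus control on day 22 or 25.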

20S proteasome [3] = molecular target: T1, 20S proteasome (Mus musculus, UniProt O55234); assay: 20S proteasome activity in blood, enzymatic assay; assay type: in vivo, mice; settings: for inhibition at 0.8 mg/kg: mouse
T1 sequence (O55234 60-264): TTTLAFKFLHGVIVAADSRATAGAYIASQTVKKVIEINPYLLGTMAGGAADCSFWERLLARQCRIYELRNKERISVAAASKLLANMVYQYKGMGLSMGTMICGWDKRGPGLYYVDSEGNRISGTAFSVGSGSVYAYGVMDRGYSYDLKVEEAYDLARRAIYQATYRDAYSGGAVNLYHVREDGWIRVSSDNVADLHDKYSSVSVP
Procedure, shortened: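 20S proteasome activity in blood measured by an enzymatic assay on samples taken 4 h after dosing. Schedules were bortezomib 0.8 mg/kg IV, EGCG 50 mg/kg IV alone, EGCG 50 mg/kg IV then bortezomib 2 min later, or EGCG 50 mg/kg SC then bortezomib 30 or 60 min later. Inhibition expressed relative to vehicle controls.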

20S proteasome [4] = molecular target: T2, 20S proteasome (Homo sapiens, UniProt P28074); assay: 20S proteasome activity in xenograft tumors, enzymatic assay; assay type: in vivo
T2 sequence (P28074 60-263): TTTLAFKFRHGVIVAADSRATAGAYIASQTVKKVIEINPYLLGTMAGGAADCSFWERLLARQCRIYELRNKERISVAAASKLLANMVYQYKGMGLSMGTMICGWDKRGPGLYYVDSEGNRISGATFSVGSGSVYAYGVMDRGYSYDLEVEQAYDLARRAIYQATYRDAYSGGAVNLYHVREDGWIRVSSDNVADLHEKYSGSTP
Procedure, shortened: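 CWR22 human prostate tumor fragments were implanted subcutaneously by trocar in the flank of male CB-17 SCID mice aged 5–8 weeks. Tumor-bearing mice received an IV dose of the test compound. At 4 h, tumors were collected and 20S proteasome activity was measured by an enzymatic assay. Inhibition is expressed as a mean percentage relative to vehicle-treated controls.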

[5] = system: phospho-β-catenin (Ser33/Ser37/Thr41), GADD34 and ATF3; assay: Western blot of xenograft tumors for proteasome substrate and ER stress markers; assay type: in vivo, human; settings: 4 h
Procedure, shortened: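 CWR22 xenograft tumours harvested 4 h after dosing with bortezomib 0.8 mg/kg IV, EGCG 50 mg/kg IV, or EGCG (IV, then bortezomib 2 min later; SC, then bortezomib 30 or 60 min later). Western blots probed for phospho-β-catenin (Ser33/Ser37/Thr41), GADD34 and ATF3, compared with vehicle controls.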

[6] = cited from earlier work; for maximal plasma concentration: humans, 800 mg EGCG supplements
[7] = cited from earlier work
MM cell lines = settings: 10 nM bortezomib, several MM cell lines; cited from earlier work
glioblastoma cell line = settings: 20 μM EGCG, 20 nM bortezomib; cited from earlier work
[8] = system: mouse xenograft models of human MM; settings: cited from earlier work
[9] = cited from earlier work; remark: listed apart in the source
[10] = Pharmacokinetics of ascorbic acid; assay type: in vivo, mice; settings: for Cmax / Tmax: male, CB-17 SCID, mouse, po
Procedure, shortened: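 Male CB-17 SCID mice bearing CWR22 tumours (naïve mice also sampled) given ascorbic acid 40 or 500 mg/kg PO in 0.9% saline. Cardiac blood taken at 0.5–6 h into lithium heparin; plasma stabilised 1:1 with 10% metaphosphoric acid, stored at −80°C. LC/MS/MS in negative ion MRM mode (m/z 175.0/114.8).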

[11] = humans, oral dose of 1,250 mg; cited from earlier work
RPMI8226 cells = settings: cited from earlier work
[12] = human plasma, within an hour post-dose; cited from earlier work
[13] = iv, read-out: mean 20S proteasome inhibition

- Projected plasma concentration of EGCG at the time of bortezomib dosing ([1]; 50 mg/kg IV EGCG, 2 min interval): 224 µM
- Projected plasma concentration of EGCG at the time of bortezomib dosing ([1]; 50 mg/kg SC EGCG, 30 min interval): 11 to 16 µM
- Projected plasma concentration of EGCG at the time of bortezomib dosing ([1]; 50 mg/kg SC EGCG, 60 min interval): 4 to 8 µM
- time plasma concentration remained higher than 3 μM ([1]; IV and SC dosing at 50 mg/kg): ~2 h
- maximal EGCG concentration ([1]; SC 50 mg/kg): > 25 µM
- EGCG plasma concentration ([1]; SC 50 mg/kg, 30 min post-dose, first study): 16.2 µM
- EGCG plasma concentration ([1]; SC 50 mg/kg, 30 min post-dose, second study): 11.3 µM
- EGCG plasma concentration ([1]; SC 50 mg/kg, 1 h post-dose, first study): 8.4 µM
- EGCG plasma concentration ([1]; SC 50 mg/kg, 1 h post-dose, second study): 3.9 µM
- EGCG plasma concentration ([1]; SC 50 mg/kg, 2 h post-dose, first study): 2.8 µM
- EGCG plasma concentration ([1]; SC 50 mg/kg, 2 h post-dose, second study): 2.5 µM
- mean plasma Tmax ([1]; SC 50 mg/kg, naïve male CB17 SCID mice, both studies): 0.083 h
- plasma levels of EGCG ([1]; after IV dosing (50 and 100 mg/kg), within 30 min of dosing): < 20 µM
- maximal plasma concentration ([1]; oral dosing 50 mg/kg): < 0.1 µM
- Cmax ([1]; SC 50 mg/kg, naïve male CB17 SCID mice, first study): 33.7 µM
- Cmax ([1]; SC 50 mg/kg, naïve male CB17 SCID mice, second study): 26 µM
- mean plasma Tmax ([1]; single oral dose 50 mg/kg, naïve female nude mice): 0.5 h
- inhibition of proteasome activity compared with vehicle controls (20S proteasome [3]; blood, EGCG 50 mg/kg IV alone, 4 h (Fig. 4a)): No inhibition
- inhibition of proteasome activity compared with vehicle controls (20S proteasome [4]; tumor, EGCG 50 mg/kg IV alone, 4 h (Fig. 4a)): No inhibition
SMILES: O=C(O[C@@H]1Cc2c(O)cc(O)cc2O[C@@H]1c1cc(O)c(O)c(O)c1)c1cc(O)c(O)c(O)c1 [EGCG, epigallocatechin gallate]
- antagonism of 40 nM bortezomib (RPMI-8226 cells; EGCG 3.8 μM): no antagonism
- cytotoxicity of EGCG on its own (RPMI-8226 cells; EGCG 100 μM): cytotoxic
- impact on the cytotoxicity of bortezomib (RPMI-8226 cells; EGCG concentrations of up to 0.4 μM): no impact
- EGCG concentration required for a substantial shift in the potency of bortezomib (RPMI-8226 cells; RPMI8226 cell viability): > 1000 nM
- TGI ([2]; EGCG 50 mg/kg IV BIW alone): −15.3%
- TGI ([2]; EGCG 50 mg/kg SC BIW single agent): 3.6%
- levels of phospho-β-catenin, GADD34, and ATF3 ([5]; EGCG 50 mg/kg IV on its own): does not change levels
- EGCG concentration measured clinically ([6]; humans taking EGCG supplements): 0.6 to 3 µM
- maximal plasma concentration ([6]; taken after fasting): approximately 3 μM and 1,522 ng/ml
- maximal plasma concentration ([6]; taken with food): approximately 0.6 μM and 294 ng/ml
- plasma concentration ([7]; 50 mg/kg EGCG administered intragastrically, at 50 min): approximately 60 nM
- maximal plasma concentrations ([7]; mice, oral dosing of 50 and 80 mg/kg): 0.06 to 0.28 µM
- EGCG concentrations that antagonized the cytotoxic effect of bortezomib (MM cell lines): ≥ 2.5 µM
- effect on proteasome inhibition by bortezomib (glioblastoma cell line): blocked proteasome inhibition
- effect on the antitumor effects of bortezomib ([8]; oral EGCG 25 or 50 mg/kg, bortezomib i.p. 0.5 mg/kg): inhibits the antitumor effects

SMILES: CC(C)C[C@@H](C=O)NC(=O)[C@H](CC(C)C)NC(=O)[C@H](CC(C)C)NC(=O)OCc1ccccc1 [MG-132] (Cbz-Leu-Leu-Leu-aldehyde)
- effect of EGCG on the proteasome inhibitor [9]: has no effect

SMILES: CC(C)C[C@H](NC(=O)[C@H](CC(C)C)NC(=O)[C@H](CC(C)C)NC(=O)OCc1ccccc1)B(O)O [MG-262]
- effect of EGCG on the proteasome inhibitor [9]: antagonizes

- Cmax ([10]; plasma, 40 mg/kg): 72.8 µM
- Tmax ([10]; plasma, 40 mg/kg): 4 h
- Cmax ([10]; plasma, 500 mg/kg): 193 µM
- Tmax ([10]; plasma, 500 mg/kg): 2 h
- time elevated plasma level above endogenous is maintained ([10]; oral dosing 40 and 500 mg/kg): at least 6 h
- levels of endogenous ascorbic acid ([10]; plasma, naïve or CWR22 tumor-bearing male CB-17 SCID mice): 48.3 to 59.2 µM
SMILES: O=C1O[C@H]([C@@H](O)CO)C(O)=C1O [ascorbic acid]
- TGI ([2]; ascorbic acid 40 mg/kg PO QD alone): −24.4%
- TGI ([2]; ascorbic acid 500 mg/kg PO QD alone): −15.5%
- maximal concentrations [11]: approximately 150 μM
- antagonism of the activity of bortezomib (RPMI8226 cells; 30 μM ascorbic acid, 5 and 10 nM bortezomib): partially antagonized
- antagonism of the activity of bortezomib (RPMI8226 cells; 250 μM ascorbic acid, 5–10 nM bortezomib): nearly complete antagonism
- effect on the antitumor effects of bortezomib ([8]; oral vitamin C 40 mg/kg/day, bortezomib IV 0.1 mg/kg): inhibits the antitumor effects

- increase in the IC50 of bortezomib (RPMI-8226 cells; 3.8 μM EGCG versus no EGCG): 2.5 fold
- IC50 (RPMI-8226 cells; read-out: Btz IC50, RPMI-8226 cells, 48 h, EGCG 425 nM (0.4 μM)): 7 nM
- inhibition at 0.8 mg/kg (20S proteasome [3]; [13]): 44%
- inhibition at 0.8 mg/kg (20S proteasome [3]; read-out: mean proteasome inhibition): 59%
- inhibition at 0.8 mg/kg (20S proteasome [4]; [13]): 52%
SMILES: CC(C)C[C@H](NC(=O)[C@H](Cc1ccccc1)NC(=O)c1cnccn1)B(O)O [bortezomib, reference compound]
- TGI ([2]; bortezomib 0.8 mg/kg IV BIW alone, vitamin C study (Fig. 5b)): 62.8%
- TGI ([2]; bortezomib 0.8 mg/kg IV BIW single agent, across EGCG studies, versus control): 53.9–58.9%
- levels of phospho-β-catenin, GADD34, and ATF3 compared with vehicle controls ([5]; bortezomib 0.8 mg/kg IV): elevated levels
- drop of plasma concentrations [12]: more than 10 fold
- effect of EGCG on the proteasome inhibitor [9]: antagonizes

SMILES: Cc1c(O)cccc1C(=O)N[C@@H](CSc1ccccc1)[C@H](O)CN1C[C@H]2CCCC[C@H]2C[C@H]1C(=O)NC(C)(C)C [nelfinavir]
- effect of EGCG on the proteasome inhibitor [9]: has no effect
